Measurements taken from ChEMBL document CHEMBL4043132, “3-O-Substituted-3',4',5'-trimethoxyflavonols: Synthesis and cell-based evaluation as anti-prostate cancer agents” (Bioorg Med Chem, 2017).
Blank lines part the entries; values can stand above or below the molecule they belong to.

Assays:
PC-3 [1] = assay: Antiproliferative activity against human PC3 cells after 3 days by WST-1 assay; assay type: functional, cell-based; details: PC-3, 72 h
Summary of the method: (§1)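 Cells from ATCC; PC-3 and LNCaP grown in RPMI-1640 and DU145 in EMEM, each with 10% FBS and 1% penicillin/streptomycin, 37 °C, 5% CO2. Seeded 3,200 cells/well and exposed for 3 days to at least five doses, with DMSO as vehicle control. WST-1 reagent added for 3 h at 37 °C, absorbance read at 430 nm. IC50 taken from a linear inhibition plot; mean ± SD of three independent experiments.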

DU-145 = assay: Antiproliferative activity against human DU145 cells after 3 days by WST-1 assay; assay type: functional, cell-based; details: DU-145, 72 h; summary of the method: as §1
LNCaP = assay: Antiproliferative activity against human LNCAP cells after 3 days by WST-1 assay; assay type: functional, cell-based; details: 72 h; summary of the method: as §1
PWR-1E = assay: Antiproliferative activity against human PWR-1E cells after 3 days by WST-1 assay; assay type: cell-based; details: 72 h
Summary of the method: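 PWR-1E benign prostate epithelial cells grown in keratinocyte serum-free medium with bovine pituitary extract and recombinant human EGF. Seeded 3,200 cells/well and treated for 3 days at 37 °C, with DMSO as vehicle control. WST-1 reagent added for 3 h, absorbance read at 430 nm. IC50 from a linear inhibition plot over at least five doses; mean ± SD, n = 3.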

PC-3 [2] = assay: Cell cycle arrest in human PC3 cells assessed as accumulation at G0/G1 phase at 10 uM after 16 hrs by propidium iodide staining-based flow cytometry (reference value: 34.1%); assay type: functional
PC-3 [3] = assay: Cell cycle arrest in human PC3 cells assessed as accumulation at G0/G1 phase at 20 uM after 16 hrs by propidium iodide staining-based flow cytometry (reference value: 34.1%); assay type: functional
PC-3 [4] = assay: Cell cycle arrest in human PC3 cells assessed as accumulation at G0/G1 phase at 10 uM after 24 hrs by propidium iodide staining-based flow cytometry (reference value: 37.5%); assay type: functional
PC-3 [5] = assay: Cell cycle arrest in human PC3 cells assessed as accumulation at G0/G1 phase at 20 uM after 24 hrs by propidium iodide staining-based flow cytometry (reference value: 37.5%); assay type: functional
PC-3 [6] = assay: Cell cycle arrest in human PC3 cells assessed as accumulation at S phase at 10 uM after 16 hrs by propidium iodide staining-based flow cytometry (reference value: 9.9%); assay type: functional
PC-3 [7] = assay: Cell cycle arrest in human PC3 cells assessed as accumulation at S phase at 20 uM after 16 hrs by propidium iodide staining-based flow cytometry (reference value: 9.9%); assay type: functional
PC-3 [8] = assay: Cell cycle arrest in human PC3 cells assessed as accumulation at S phase at 10 uM after 24 hrs by propidium iodide staining-based flow cytometry (reference value: 8.0%); assay type: functional
PC-3 [9] = assay: Cell cycle arrest in human PC3 cells assessed as accumulation at S phase at 20 uM after 24 hrs by propidium iodide staining-based flow cytometry (reference value: 8.0%); assay type: functional
PC-3 [10] = assay: Cell cycle arrest in human PC3 cells assessed as accumulation at G2/M phase at 10 uM after 16 hrs by propidium iodide staining-based flow cytometry (reference value: 32.3%); assay type: functional
PC-3 [11] = assay: Cell cycle arrest in human PC3 cells assessed as accumulation at G2/M phase at 20 uM after 16 hrs by propidium iodide staining-based flow cytometry (reference value: 32.3%); assay type: functional
PC-3 [12] = assay: Cell cycle arrest in human PC3 cells assessed as accumulation at G2/M phase at 10 uM after 24 hrs by propidium iodide staining-based flow cytometry (reference value: 27.8%); assay type: functional
PC-3 [13] = assay: Cell cycle arrest in human PC3 cells assessed as accumulation at G2/M phase at 20 uM after 24 hrs by propidium iodide staining-based flow cytometry (reference value: 27.8%); assay type: functional
PC-3 [14] = assay: Induction of apoptosis in human PC3 cells assessed as viable cells at 1 uM after 16 hrs by F2N12S and CYTOX AADvanced double staining-based flow cytometric analysis (reference value: 95%); assay type: functional; details: PC-3, 16 h, read-out: Activity
PC-3 [15] = assay: Induction of apoptosis in human PC3 cells assessed as apoptotic cells at 1 uM after 16 hrs by F2N12S and CYTOX AADvanced double staining-based flow cytometric analysis (reference value: 2 to 3%); assay type: functional
PC-3 [16] = assay: Induction of apoptosis in human PC3 cells assessed as necrotic cells at 1 uM after 16 hrs by F2N12S and CYTOX AADvanced double staining-based flow cytometric analysis (reference value: 2 to 3%); assay type: functional
PC-3 [17] = assay: Induction of apoptosis in human PC3 cells assessed as viable cells at 5 uM after 16 hrs by F2N12S and CYTOX AADvanced double staining-based flow cytometric analysis (reference value: 95%); assay type: functional; details: PC-3, 16 h, read-out: Activity
PC-3 [18] = assay: Induction of apoptosis in human PC3 cells assessed as apoptotic cells at 5 uM after 16 hrs by F2N12S and CYTOX AADvanced double staining-based flow cytometric analysis (reference value: 2 to 3%); assay type: functional
PC-3 [19] = assay: Induction of apoptosis in human PC3 cells assessed as necrotic cells at 5 uM after 16 hrs by F2N12S and CYTOX AADvanced double staining-based flow cytometric analysis (reference value: 2 to 3%); assay type: functional
PC-3 [20] = assay: Induction of apoptosis in human PC3 cells assessed as viable cells at 10 uM after 16 hrs by F2N12S and CYTOX AADvanced double staining-based flow cytometric analysis (reference value: 95%); assay type: functional; details: PC-3, 16 h, read-out: Activity
PC-3 [21] = assay: Induction of apoptosis in human PC3 cells assessed as apoptotic cells at 10 uM after 16 hrs by F2N12S and CYTOX AADvanced double staining-based flow cytometric analysis (reference value: 2 to 3%); assay type: functional
PC-3 [22] = assay: Induction of apoptosis in human PC3 cells assessed as necrotic cells at 10 uM after 16 hrs by F2N12S and CYTOX AADvanced double staining-based flow cytometric analysis (reference value: 2 to 3%); assay type: functional
PC-3 [23] = assay: Induction of apoptosis in human PC3 cells assessed as viable cells at 20 uM after 16 hrs by F2N12S and CYTOX AADvanced double staining-based flow cytometric analysis (reference value: 95%); assay type: functional; details: PC-3, 16 h, read-out: Activity
PC-3 [24] = assay: Induction of apoptosis in human PC3 cells assessed as apoptotic cells at 20 uM after 16 hrs by F2N12S and CYTOX AADvanced double staining-based flow cytometric analysis (reference value: 2 to 3%); assay type: functional
PC-3 [25] = assay: Induction of apoptosis in human PC3 cells assessed as necrotic cells at 20 uM after 16 hrs by F2N12S and CYTOX AADvanced double staining-based flow cytometric analysis (reference value: 2 to 3%); assay type: functional
PC-3 [26] = assay: Induction of apoptosis in human PC3 cells assessed as viable cells at 30 uM after 16 hrs by F2N12S and CYTOX AADvanced double staining-based flow cytometric analysis (reference value: 95%); assay type: functional; details: PC-3, 16 h, read-out: Activity
PC-3 [27] = assay: Induction of apoptosis in human PC3 cells assessed as apoptotic cells at 30 uM after 16 hrs by F2N12S and CYTOX AADvanced double staining-based flow cytometric analysis (reference value: 2 to 3%); assay type: functional
PC-3 [28] = assay: Induction of apoptosis in human PC3 cells assessed as necrotic cells at 30 uM after 16 hrs by F2N12S and CYTOX AADvanced double staining-based flow cytometric analysis (reference value: 2 to 3%); assay type: functional
PC-3 [29] = assay: Induction of apoptosis in human PC3 cells assessed as viable cells at 50 uM after 16 hrs by F2N12S and CYTOX AADvanced double staining-based flow cytometric analysis (reference value: 95%); assay type: functional; details: PC-3, 16 h, read-out: Activity
PC-3 [30] = assay: Induction of apoptosis in human PC3 cells assessed as apoptotic cells at 50 uM after 16 hrs by F2N12S and CYTOX AADvanced double staining-based flow cytometric analysis (reference value: 2 to 3%); assay type: functional
PC-3 [31] = assay: Induction of apoptosis in human PC3 cells assessed as necrotic cells at 50 uM after 16 hrs by F2N12S and CYTOX AADvanced double staining-based flow cytometric analysis (reference value: 2 to 3%); assay type: functional
PC-3 [32] = assay: Induction of apoptosis in human PC3 cells assessed as viable cells at 100 uM after 16 hrs by F2N12S and CYTOX AADvanced double staining-based flow cytometric analysis (reference value: 95%); assay type: functional; details: PC-3, 16 h, read-out: Activity
PC-3 [33] = assay: Induction of apoptosis in human PC3 cells assessed as apoptotic cells at 100 uM after 16 hrs by F2N12S and CYTOX AADvanced double staining-based flow cytometric analysis (reference value: 2 to 3%); assay type: functional
PC-3 [34] = assay: Induction of apoptosis in human PC3 cells assessed as necrotic cells at 100 uM after 16 hrs by F2N12S and CYTOX AADvanced double staining-based flow cytometric analysis (reference value: 2 to 3%); assay type: functional

SMILES: CCCCOc1c(-c2cc(OC)c(OC)c(OC)c2)oc2ccccc2c1=O
- IC50 (PC-3 [1]): 12.8 µM
- IC50 (DU-145): > 50 µM
- IC50 (LNCaP): 8.9 µM

SMILES: CCN(CC)CCCCCOc1c(-c2cc(OC)c(OC)c(OC)c2)oc2ccccc2c1=O
- IC50 (PC-3 [1]): 6.6 µM
- IC50 (DU-145): 33.4 µM
- IC50 (LNCaP): 10 µM

SMILES: O=c1c(O)c(-c2ccc(O)c(O)c2)oc2cc(O)ccc12 [FISETIN]
- IC50 (PC-3 [1]): > 50 µM
- IC50 (DU-145): > 50 µM
- IC50 (LNCaP): 34.1 µM

SMILES: CCCC(C)Oc1c(-c2cc(OC)c(OC)c(OC)c2)oc2ccccc2c1=O (centres undefined)
- IC50 (PC-3 [1]): 49.3 µM
- IC50 (DU-145): > 50 µM
- IC50 (LNCaP): 15.1 µM

SMILES: CCOc1c(-c2cc(OC)c(OC)c(OC)c2)oc2ccccc2c1=O
- IC50 (PC-3 [1]): 0.9 µM
- IC50 (DU-145): 6.2 µM
- IC50 (LNCaP): 5.4 µM
- IC50 (PWR-1E): 8.05 µM
- Activity (PC-3 [2]): 55.7%
- Activity (PC-3 [3]): 59%
- Activity (PC-3 [4]): 40.8%
- Activity (PC-3 [5]): 48.6%
- Activity (PC-3 [6]): 7.7%
- Activity (PC-3 [7]): 4.6%
- Activity (PC-3 [8]): 18.7%
- Activity (PC-3 [9]): 11.8%
- Activity (PC-3 [10]): 22.2%
- Activity (PC-3 [11]): 24.5%
- Activity (PC-3 [12]): 19.3%
- Activity (PC-3 [13]): 17.9%
- viability at 1 µM (PC-3 [14]): 94%
- Activity (PC-3 [15]): 3%
- Activity (PC-3 [16]): 3%
- viability at 5 µM (PC-3 [17]): 95%
- Activity (PC-3 [18]): 3%
- Activity (PC-3 [19]): 3%
- viability at 10 µM (PC-3 [20]): 95%
- Activity (PC-3 [21]): 3%
- Activity (PC-3 [22]): 3%
- viability at 20 µM (PC-3 [23]): 93%
- Activity (PC-3 [24]): 5%
- Activity (PC-3 [25]): 5%
- viability at 30 µM (PC-3 [26]): 94%
- Activity (PC-3 [27]): 3%
- Activity (PC-3 [28]): 3%
- viability at 50 µM (PC-3 [29]): 92%
- Activity (PC-3 [30]): 5%
- Activity (PC-3 [31]): 5%
- viability at 100 µM (PC-3 [32]): 91%
- Activity (PC-3 [33]): 6%
- Activity (PC-3 [34]): 6%

SMILES: CCCOc1c(-c2cc(OC)c(OC)c(OC)c2)oc2ccccc2c1=O
- IC50 (PC-3 [1]): 11.8 µM
- IC50 (DU-145): 2.8 µM
- IC50 (LNCaP): 5.7 µM

SMILES: CCCN(CCC)CCCOc1c(-c2cc(OC)c(OC)c(OC)c2)oc2ccccc2c1=O
- IC50 (PC-3 [1]): 16.8 µM
- IC50 (DU-145): > 50 µM
- IC50 (LNCaP): 17.9 µM

SMILES: O=c1c(O)c(-c2ccc(O)c(O)c2)oc2cc(O)cc(O)c12 [QUERCETIN]
- IC50 (PC-3 [1]): > 100 µM
- IC50 (DU-145): > 100 µM

The remaining lines, values ahead:

- IC50 (PC-3 [1]): 2.6 µM
- IC50 (DU-145): 24.2 µM
- IC50 (LNCaP): 7.6 µM
SMILES: CCCN(CCC)CCCCCOc1c(-c2cc(OC)c(OC)c(OC)c2)oc2ccccc2c1=O

- IC50 (PC-3 [1]): 7.1 µM
- IC50 (DU-145): 15.7 µM
- IC50 (LNCaP): 9 µM
SMILES: CCCCN(CCCC)CCCOc1c(-c2cc(OC)c(OC)c(OC)c2)oc2ccccc2c1=O

- IC50 (PC-3 [1]): 29.2 µM
- IC50 (DU-145): > 50 µM
- IC50 (LNCaP): 19.6 µM
SMILES: CCCCCCOc1c(-c2cc(OC)c(OC)c(OC)c2)oc2ccccc2c1=O

- IC50 (PC-3 [1]): 19.1 µM
- IC50 (DU-145): > 50 µM
- IC50 (LNCaP): 24.7 µM
SMILES: COc1cc(-c2oc3ccccc3c(=O)c2OC)cc(OC)c1OC
